Results: ChEMBL document CHEMBL4052586, “Design of Potent and Selective Cathepsin G Inhibitors Based on the Sunflower Trypsin Inhibitor-1 Scaffold” (J Med Chem, 2017)
pKi: −log10 of the molar value. Activity calls are given as the source filed them. No cut-off for these calls is given here. Positions of bridges follow the written chain, without caps; N, C: chain ends. Non-standard residues stand in square brackets, D forms with d. Residues, ends and D or L forms follow the SMILES beside them. ξ: configuration not given here. Phe(4-guanidino) = N=C(N)Nc1ccc(C[C@H](N)C(=O)O)cc1; ξNle = CCCCC(N)C(=O)O

What was measured:
Cathepsin G = molecular target: T1, Cathepsin G (Homo sapiens, UniProt P08311); assay: Inhibition of human cathepsin G using Suc-AAPF-MCA as substrate after 30 mins
T1 sequence (P08311 whole entry): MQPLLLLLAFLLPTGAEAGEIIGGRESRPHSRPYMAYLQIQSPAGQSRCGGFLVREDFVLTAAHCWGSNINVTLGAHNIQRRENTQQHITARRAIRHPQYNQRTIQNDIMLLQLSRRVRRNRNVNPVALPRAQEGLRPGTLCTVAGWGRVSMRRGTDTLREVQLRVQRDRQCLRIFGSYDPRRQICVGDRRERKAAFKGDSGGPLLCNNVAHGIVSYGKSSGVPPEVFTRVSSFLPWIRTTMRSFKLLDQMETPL

[1] = Inhibition of bovine trypsin using Tos-GPR-AMC as substrate preincubated for 30 mins followed by substrate addition
[2] = Selectivity ratio of Ki for rat mast cell chymase to Ki for human cathepsin G
How it was run: (§1)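 Each Ki was determined after 30 min room-temperature protease–inhibitor equilibration, with chromogenic (405 nm) or fluorogenic (360/460 nm) substrate readout in Tris/NaCl buffer pH 8.0. Morrison Ki was fitted by non-linear regression, three independent triplicate experiments, and the off-target Ki was divided by the cathepsin G Ki.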

Homo sapiens [3] = organism: Homo sapiens; assay: Selectivity ratio of Ki for recombinant KLK7 (unknown origin) to Ki for human cathepsin G; how it was run: as §1
Homo sapiens [4] = organism: Homo sapiens; assay: Selectivity ratio of Ki for human PR3 to Ki for human cathepsin G; how it was run: as §1
[5] = Selectivity ratio of Ki for bovine chymotrypsin to Ki for human cathepsin G; how it was run: as §1
Homo sapiens [6] = organism: Homo sapiens; assay: Selectivity ratio of Ki for human neutrophil elastase to Ki for human cathepsin G; how it was run: as §1
[7] = molecular target: T2, Myeloblastin (Homo sapiens) (UniProt P24158); assay: Inhibition of human PR3 at 10000 nM using Suc(OMe)-AAPV-MCA as substrate after 30 mins relative to control
T2 sequence (whole entry): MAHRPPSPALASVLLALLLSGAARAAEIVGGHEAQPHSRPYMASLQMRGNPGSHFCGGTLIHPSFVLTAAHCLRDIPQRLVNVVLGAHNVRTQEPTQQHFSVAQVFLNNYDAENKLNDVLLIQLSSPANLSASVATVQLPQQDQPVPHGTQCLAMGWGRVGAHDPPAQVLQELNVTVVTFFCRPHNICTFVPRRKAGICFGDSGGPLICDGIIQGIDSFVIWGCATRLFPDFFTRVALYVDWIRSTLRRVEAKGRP

Chymase = molecular target: T3, Chymase (Rattus norvegicus, UniProt P50339); assay: Inhibition of rat mast cell chymase using Suc-AAPF-pNA as substrate after 30 mins
T3 sequence (P50339 whole entry): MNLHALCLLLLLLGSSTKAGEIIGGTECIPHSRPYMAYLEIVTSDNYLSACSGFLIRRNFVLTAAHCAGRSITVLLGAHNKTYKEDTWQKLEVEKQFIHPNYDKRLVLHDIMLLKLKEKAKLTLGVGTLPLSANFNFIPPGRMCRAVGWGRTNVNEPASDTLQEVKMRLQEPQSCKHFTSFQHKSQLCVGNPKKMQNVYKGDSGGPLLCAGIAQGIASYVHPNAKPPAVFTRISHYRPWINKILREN
How it was run: (§2)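 Inhibitor and protease were preincubated 30 min at room temperature. pNA substrate release was read at 405 nm for 5 min in 0.15 M NaCl, 0.1 M Tris·HCl pH 8.0, 0.005% Triton X-100, with 10% acetonitrile. Morrison Ki was obtained by non-linear regression from three independent triplicate experiments.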

Kallikrein-7 = Kallikrein-7 (Homo sapiens, UniProt P49862); assay: Inhibition of recombinant KLK7 (unknown origin) expressed in zymogen form in Pichia pastorisstrain X-33 using KHLY-pNA as substrate after 30 mins
Kallikrein-7, sequence (P49862 whole entry): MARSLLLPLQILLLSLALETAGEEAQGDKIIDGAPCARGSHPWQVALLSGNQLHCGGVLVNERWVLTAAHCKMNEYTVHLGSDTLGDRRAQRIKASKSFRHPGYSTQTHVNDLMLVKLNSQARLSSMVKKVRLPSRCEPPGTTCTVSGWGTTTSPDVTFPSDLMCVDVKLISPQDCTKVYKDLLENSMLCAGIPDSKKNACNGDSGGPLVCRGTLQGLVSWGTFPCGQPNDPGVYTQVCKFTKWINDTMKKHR
How it was run: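 Pro-KLK7 from Pichia supernatant was cation-exchange purified, activated with enterokinase (37°C, 2 h), repurified, and active-site titrated with α1-antitrypsin. After 30 min room-temperature equilibration with inhibitor, pNA hydrolysis was followed at 405 nm for 5 min in Tris/NaCl/Triton buffer pH 8.0 with 10% acetonitrile. Morrison Ki came from three independent triplicate runs.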

[8] = Inhibition of bovine chymotrypsin using Suc(OMe)-AAPV-MCA as substrate after 30 mins; set-up: species or system Bos taurus
How it was run: (§3)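 Protease and inhibitor equilibrated 30 min at room temperature, then MCA substrate added in assay buffer (0.15 M NaCl, 0.1 M Tris·HCl pH 8.0, 0.005% Triton X-100). Fluorescence was read at ex 360/em 460 nm over 10 min. Morrison Ki was fitted by non-linear regression from three independent triplicate experiments.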

Myeloblastin = molecular target: T4, Myeloblastin (Homo sapiens, UniProt P24158); assay: Inhibition of human PR3 using Suc(OMe)-AAPV-MCA as substrate after 30 mins; how it was run: as §3
T4 sequence (P24158 whole entry): T2 sequence (whole entry)

Neutrophil elastase = molecular target: T5, Neutrophil elastase (Homo sapiens, UniProt P08246); assay: Inhibition of human neutrophil elastase using Suc(OMe)-AAPV-pNA as substrate after 30 mins; how it was run: as §2
T5 sequence (P08246 whole entry): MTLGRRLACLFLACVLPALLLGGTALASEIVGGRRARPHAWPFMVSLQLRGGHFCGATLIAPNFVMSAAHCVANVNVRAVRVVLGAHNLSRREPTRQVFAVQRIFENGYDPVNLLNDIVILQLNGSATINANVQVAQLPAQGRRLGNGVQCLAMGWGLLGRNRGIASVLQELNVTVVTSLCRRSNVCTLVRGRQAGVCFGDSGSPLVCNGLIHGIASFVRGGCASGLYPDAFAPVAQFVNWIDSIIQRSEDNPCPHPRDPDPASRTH

[9] = molecular target: T6, Cathepsin G (Homo sapiens) (UniProt P08311); assay: Inhibition of human cathepsin G assessed as decrease in angiotensin-2 generation from angiotensin-1 at 100 nM after 1.5 to 3 hrs by RP-UPLC/mass spectroscopic method; settings: in the assay text read “1.5 to 5 hrs” for “1.5 to 3 hrs”
T6 sequence (whole entry): T1 sequence (P08311 whole entry)
How it was run: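 Cathepsin G (10 nM) was incubated with angiotensin I (10 µM) in assay buffer, with or without inhibitor at 100 nM. Aliquots were taken at 1.5, 3 and 5 h and quenched with 2% TFA. Angiotensin I cleavage and angiotensin II formation were analysed by RP-UPLC and electrospray mass spectrometry.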

Homo sapiens [10] = organism: Homo sapiens; assay: Selectivity ratio of Ki for human plasmin to Ki for human cathepsin G; how it was run: as §1
Homo sapiens [11] = organism: Homo sapiens; assay: Selectivity ratio of Ki for human alpha-thrombin to Ki for human cathepsin G; how it was run: as §1
[12] = Selectivity ratio of Ki for bovine trypsin to Ki for human cathepsin G; how it was run: as §1
Plasminogen [13] = molecular target: T7, Plasminogen (Homo sapiens, UniProt P00747); assay: Inhibition of human plasmin at 10000 nM using Ac-RM(O2)YRpNA as substrate after 30 mins
T7 sequence (P00747 97-580 limits assumed): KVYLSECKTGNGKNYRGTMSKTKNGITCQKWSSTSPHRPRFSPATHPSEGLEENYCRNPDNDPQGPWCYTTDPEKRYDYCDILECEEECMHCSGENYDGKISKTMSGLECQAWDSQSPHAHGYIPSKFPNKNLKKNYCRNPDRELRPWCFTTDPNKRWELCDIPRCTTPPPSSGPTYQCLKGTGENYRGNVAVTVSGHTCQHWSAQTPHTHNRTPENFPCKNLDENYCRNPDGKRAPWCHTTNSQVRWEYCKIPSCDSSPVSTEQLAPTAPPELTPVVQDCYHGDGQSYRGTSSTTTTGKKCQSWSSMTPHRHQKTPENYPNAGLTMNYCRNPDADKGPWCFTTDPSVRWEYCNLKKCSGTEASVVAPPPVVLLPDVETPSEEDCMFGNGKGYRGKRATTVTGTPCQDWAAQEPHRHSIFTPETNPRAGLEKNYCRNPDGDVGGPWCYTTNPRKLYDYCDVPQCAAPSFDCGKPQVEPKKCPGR
T7 sequence (P00747 581-810 limits assumed): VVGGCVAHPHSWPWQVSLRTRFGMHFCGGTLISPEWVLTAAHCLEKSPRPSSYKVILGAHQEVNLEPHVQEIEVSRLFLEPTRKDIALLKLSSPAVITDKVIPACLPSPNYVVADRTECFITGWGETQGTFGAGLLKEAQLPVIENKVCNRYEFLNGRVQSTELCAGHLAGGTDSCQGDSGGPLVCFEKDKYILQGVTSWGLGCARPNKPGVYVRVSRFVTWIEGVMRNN

Prothrombin [14] = molecular target: T8, Prothrombin (Homo sapiens, UniProt P00734); assay: Inhibition of human alpha-thrombin at 10000 nM using Glt-Gly-Arg-MCA as substrate after 30 mins
Bos taurus = organism: Bos taurus; assay: Inhibition of bovine chymotrypsin at 10000 nM using Suc(OMe)-AAPV-MCA as substrate after 30 mins relative to control
Plasminogen [15] = molecular target: T7, Plasminogen; assay: Inhibition of human plasmin using Ac-RM(O2)YRpNA as substrate after 30 mins; how it was run: as §2
Prothrombin [16] = molecular target: T8, Prothrombin; assay: Inhibition of human alpha-thrombin using Glt-Gly-Arg-MCA as substrate after 30 mins; how it was run: as §3
[17] = Inhibition of bovine trypsin using Boc-QAR-MCA as substrate after 30 mins; set-up: species or system Bos taurus; how it was run: as §3

pKi (Cathepsin G) | Ratio Ki [2] | Ratio Ki (Homo sapiens [3]) | Ratio Ki (Homo sapiens [4]) | Ratio Ki [5] | Ratio Ki (Homo sapiens [6]) | inhibition [7] [%] | pKi (Chymase) | pKi (Kallikrein-7) | pKi [8] | pKi (Myeloblastin) | pKi (Neutrophil elastase) | SMILES | other results
6.14 |  |  |  |  |  |  |  |  |  |  |  | CC[C@H](C)[C@@H]1NC(=O)[C@@H]2CCCN2C(=O)[C@@H]2CCCN2C(=O)[C@H]([C@@H](C)CC)NC(=O)[C@H](CO)NC(=O)[C@H](CCCCN)NC(=O)[C@H]([C@@H](C)O)NC(=O)[C@@H]2CSSC[C@H](NC1=O)C(=O)N[C@@H](Cc1ccccc1)C(=O)N1CCC[C@H]1C(=O)N[C@@H](CC(=O)O)C(=O)NCC(=O)N[C@@H](CCCNC(=N)N)C(=O)N2 | pKi [1]: 11.77
8.77 | 4.5 | 76 | > 5900 | 83 | 5200 | < 20 | 8.11 | 6.89 | 6.85 | < 5.00 | 5.05 | CCCCC1NC(=O)[C@@H]2CSSC[C@H](NC(=O)[C@H]([C@@H](C)CC)NC(=O)[C@@H]3CCCN3C(=O)[C@@H]3CCCN3C(=O)[C@H](CC(=O)O)NC(=O)[C@H](CO)NC(=O)[C@H](Cc3ccccc3)NC1=O)C(=O)N[C@@H](Cc1ccccc1)C(=O)N1CCC[C@H]1C(=O)N[C@@H](CC(N)=O)C(=O)NCC(=O)N[C@@H]([C@@H](C)O)C(=O)N2 (stereo partly drawn) (cyclo(CFPNGTC[ξNle]FSDPPI); disulfide 1-7) | 
9.05 |  | 78 | > 11000 | 2.1 | 13000 | < 20 |  | 7.16 | 8.72 | < 5.00 | 4.92 | CCCCC1NC(=O)[C@@H]2CSSC[C@H](NC(=O)[C@H]([C@@H](C)CC)NC(=O)[C@@H]3CCCN3C(=O)[C@@H]3CCCN3C(=O)[C@H]([C@@H](C)CC)NC(=O)[C@H](CO)NC(=O)[C@H](Cc3ccccc3)NC1=O)C(=O)N[C@@H](Cc1ccccc1)C(=O)N1CCC[C@H]1C(=O)N[C@@H](CC(N)=O)C(=O)NCC(=O)N[C@@H]([C@@H](C)O)C(=O)N2 (stereo partly drawn) (cyclo(CFPNGTC[ξNle]FSIPPI); disulfide 1-7) | 
8.80 | 12000 | 460 | > 6300 | > 6300 | 27000 | < 20 | 4.71 | 6.13 | < 5.00 | < 5.00 | 4.37 | CCCCC1NC(=O)[C@@H]2CSSC[C@H](NC(=O)[C@H]([C@@H](C)CC)NC(=O)[C@@H]3CCCN3C(=O)[C@@H]3CCCN3C(=O)[C@H](CC(=O)O)NC(=O)[C@H](CO)NC(=O)[C@H](Cc3ccc(NC(=N)N)cc3)NC1=O)C(=O)N[C@@H](Cc1ccccc1)C(=O)N1CCC[C@H]1C(=O)N[C@@H](CC(N)=O)C(=O)NCC(=O)N[C@@H]([C@@H](C)O)C(=O)N2 (stereo partly drawn) (cyclo(CFPNGTC[ξNle][Phe(4-guanidino)]SDPPI); disulfide 1-7) | inhibition [9]: Active; Ratio Ki (Homo sapiens [10]): > 6300; Ratio Ki (Homo sapiens [11]): > 6300; Ratio Ki [12]: 360; inhibition (Plasminogen [13]): < 20%; inhibition (Prothrombin [14]): < 20%; inhibition (Bos taurus): < 20%; pKi (Plasminogen [15]): < 5.00; pKi (Prothrombin [16]): < 5.00; pKi [17]: 6.24
7.92 |  |  |  |  |  |  |  |  |  |  |  | CC[C@H](C)[C@@H]1NC(=O)[C@@H]2CCCN2C(=O)[C@@H]2CCCN2C(=O)[C@H](CC(=O)O)NC(=O)[C@H](CO)NC(=O)[C@H](CCCNC(=N)N)NC(=O)[C@H]([C@@H](C)O)NC(=O)[C@@H]2CSSC[C@H](NC1=O)C(=O)N[C@@H](CC(N)=O)C(=O)N1CCC[C@H]1C(=O)N[C@@H](CC(N)=O)C(=O)NCC(=O)N[C@@H]([C@@H](C)O)C(=O)N2 (cyclo(CNPNGTCTRSDPPI); disulfide 1-7) | 
6.31 |  |  |  |  |  |  |  |  |  |  |  | CC[C@H](C)[C@@H]1NC(=O)[C@@H]2CCCN2C(=O)[C@@H]2CCCN2C(=O)[C@H]([C@@H](C)CC)NC(=O)[C@H](CO)NC(=O)[C@H](CCCNC(=N)N)NC(=O)[C@H]([C@@H](C)O)NC(=O)[C@@H]2CSSC[C@H](NC1=O)C(=O)N[C@@H](CC(N)=O)C(=O)N1CCC[C@H]1C(=O)N[C@@H](CC(N)=O)C(=O)NCC(=O)N[C@@H]([C@@H](C)O)C(=O)N2 (cyclo(CNPNGTCTRSIPPI); disulfide 1-7) | 
